Measurements pooled from the literature.
Lines come from different studies, so protocols differ.
Target: Serine/threonine-protein kinase PAK 5 (PAK5, Homo sapiens, UniProt Q9P286)

Structure (SMILES) | read-out | method | concentration | remaining binding [%]
c1cnn2ncc(-c3ccnc(N4CCC45COC5)n3)c2c1 | binding |  | 1 µM | 85
CNCc1ccccc1-c1csc([C@H](C)Nc2nc(C)nc3cc(OC)c(OC)cc23)c1 | cell-free assay | competition with immobilised ligand | 1 µM | 100
Nc1ncc2c(n1)-c1c([nH]c3ccc(C#CC4CC4)cc13)CCCC2 | binding | competition with immobilised ligand | 1 µM | 97
COc1ccnn2ncc(-c3ccnc(N(C)C)n3)c12 | binding |  | 1 µM | 94
O=C(NCCCN1CCOCC1)c1ccc(Nc2ncc(Cl)c(-c3ccc(Cl)s3)n2)cc1 | binding | competition with immobilised ligand | 1 µM | 73
CS(=O)(=O)N1CCCC(NC(=O)[C@H](CCC2CCCCC2)NC(=O)c2ccc(CNc3ncnc4c3nnn4-c3ccccc3)cc2)C1 (some centres unmarked) | cell-free assay | competition with immobilised ligand | 0.1 µM | 100
F[C@@H]1CCN(c2nccc(-c3cnn4ncccc34)n2)C1 | binding |  | 1 µM | 100
O=C(NCCCN1CCOCC1)c1ccc(Nc2nccc(-c3cc4ccccc4s3)n2)cc1 | binding | competition with immobilised ligand | 1 µM | 81
O=C(Nc1c[nH]nc1C(=O)NC1CCNCC1)c1cc(F)cc(F)c1 | binding | competition with immobilised ligand | 1 µM | 100
Cc1cnn2ncc(-c3ccnc(N(C)C)n3)c2c1 | binding |  | 1 µM | 0
O=C(c1ccc(Nc2ncc(Cl)c(-c3ccc(Cl)s3)n2)cc1)N1CCC(N2CCCC2)CC1 | binding | competition with immobilised ligand | 1 µM | 58
CN(C)CC#Cc1ccc(OCCCc2sc(N3CCc4cccc(C(=O)Nc5nc6ccccc6s5)c4C3)nc2C(=O)O)c(F)c1 | cell-free assay | competition with immobilised ligand | 1 µM | 91
C[C@@H](c1ccc(-n2cnc3c(N)ncnc32)cc1)N1CCc2nn(C)c(Cc3ccccc3)c2C1=O | binding | competition with immobilised ligand | 0.1 µM | 69
c1cncc(-c2cccc(Nc3nccc(NC4CCCCC4)n3)c2)c1 | binding | competition with immobilised ligand | 10 µM | 76
CC1=C(C#N)C(c2ccc3c(c2)c(NC(=O)c2ccccc2C)nn3C)C(C#N)=C(C)N1 | cell-free assay | competition with immobilised ligand | 1 µM | 100
C[C@@H]1CCN(c2nccc(-c3cnn4ncccc34)n2)C1 | binding |  | 1 µM | 90
C[C@@]1(Cc2ccc(C#N)cc2)C(=O)N(c2cc(Cl)cc(Cl)c2)c2ncc(C(=O)NC3(c4nc(C5CCC5)no4)CC3)n21 | cell-free assay | competition with immobilised ligand | 1 µM | 100
N[C@H]1CCN(c2nccc(-c3cnn4ncccc34)n2)C1 | binding |  | 1 µM | 100
C[C@@H]1CN(c2cc(-c3n[nH]c4ccc(OC5(C)CC5)cc34)ncn2)C[C@H](C)O1 | cell-free assay | competition with immobilised ligand | 0.1 µM | 86
COc1cnc(Nc2cccc(S(N)(=O)=O)c2)nc1N1CCN(c2ccccc2)C(=O)C1 | binding | competition with immobilised ligand | 1 µM | 82
